# Test results as given in ChEMBL document CHEMBL4219100, “Discovery of selective EGFR modulator to inhibit L858R/T790M double mutants bearing a N-9-Diphenyl-9H-purin-2-amine scaffold” (Bioorg Med Chem, 2018).
# Molecular target: Epidermal growth factor receptor (Homo sapiens, UniProt P00533, L858R/T790M)
# Assay: Inhibition of recombinant human GST-tagged EGFR L858R/T790M double mutant cytoplasmic domain (668 to 1210 residues) expressed in baculovirus expression system using FAM-labelled peptide as substrate pretreated for 10 mins followed by substrate addition measured after 1 hr by mobility shift assay
# Conditions: read-out: IC50
# Epidermal growth factor receptor (Homo sapiens, UniProt P00533, L858R/T790M), sequence (P00533 25-1210 T790M/L858R limits assumed): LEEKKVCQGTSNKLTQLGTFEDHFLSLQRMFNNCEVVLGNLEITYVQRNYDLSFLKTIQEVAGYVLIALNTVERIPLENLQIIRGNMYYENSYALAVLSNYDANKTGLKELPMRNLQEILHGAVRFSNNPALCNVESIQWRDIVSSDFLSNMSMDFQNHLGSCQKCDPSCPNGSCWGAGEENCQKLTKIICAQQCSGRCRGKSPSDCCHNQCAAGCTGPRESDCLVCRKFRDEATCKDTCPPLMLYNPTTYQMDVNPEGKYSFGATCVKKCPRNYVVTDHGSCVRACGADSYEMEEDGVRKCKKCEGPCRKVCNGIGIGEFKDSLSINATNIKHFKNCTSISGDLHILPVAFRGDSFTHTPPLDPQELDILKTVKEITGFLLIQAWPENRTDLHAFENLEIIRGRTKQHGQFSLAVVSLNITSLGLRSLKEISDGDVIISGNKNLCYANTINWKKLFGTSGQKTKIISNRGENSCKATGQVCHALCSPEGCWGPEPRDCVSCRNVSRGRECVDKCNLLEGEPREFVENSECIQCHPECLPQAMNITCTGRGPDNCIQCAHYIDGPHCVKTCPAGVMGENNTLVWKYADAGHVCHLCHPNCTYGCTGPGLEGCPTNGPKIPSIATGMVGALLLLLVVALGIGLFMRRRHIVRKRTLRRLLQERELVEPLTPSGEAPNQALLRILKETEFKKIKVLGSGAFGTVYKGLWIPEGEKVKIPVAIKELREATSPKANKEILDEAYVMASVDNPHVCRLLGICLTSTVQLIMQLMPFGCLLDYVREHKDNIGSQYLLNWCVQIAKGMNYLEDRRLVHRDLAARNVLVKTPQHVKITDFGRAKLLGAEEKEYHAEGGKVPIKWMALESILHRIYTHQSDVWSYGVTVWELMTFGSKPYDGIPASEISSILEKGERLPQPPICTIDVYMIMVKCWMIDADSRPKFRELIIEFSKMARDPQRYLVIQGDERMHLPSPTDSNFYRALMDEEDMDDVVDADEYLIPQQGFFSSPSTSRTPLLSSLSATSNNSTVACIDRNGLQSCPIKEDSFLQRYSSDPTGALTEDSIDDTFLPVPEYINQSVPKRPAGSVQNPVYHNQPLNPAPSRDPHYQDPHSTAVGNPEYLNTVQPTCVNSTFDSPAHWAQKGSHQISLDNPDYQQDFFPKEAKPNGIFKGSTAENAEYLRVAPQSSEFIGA
row,Structure (SMILES),IC50 [nM]
1,C=CC(=O)Nc1cc(Nc2ncc3ncn(-c4ccc(C(C)C)cc4)c3n2)c(OC)cc1N(C)CCN(C)C,4.2
2,C=CC(=O)Nc1cc(Nc2ncc3ncn(-c4ccc(F)c(Br)c4)c3n2)c(OC)cc1N(C)CCN(C)C,2.3
3,C=CC(=O)Nc1cc(Nc2ncc3ncn(-c4ccc(I)cc4)c3n2)c(OC)cc1N(C)CCN(C)C,3.5
4,C=CC(=O)Nc1cc(Nc2ncc3ncn(-c4ccc(F)cc4)c3n2)c(OC)cc1N(C)CCN(C)C,3.2
5,C=CC(=O)Nc1cc(Nc2ncc3ncn(-c4ccc(Cl)cc4)c3n2)c(OC)cc1N(C)CCN(C)C,3.9
6,C=CC(=O)Nc1cc(Nc2ncc3nc(Nc4ccccc4)n(C)c3n2)c(OC)cc1N(C)CCN(C)C,2.7
7,C=CC(=O)Nc1cc(Nc2ncc3nc(Nc4ccccc4)n(C(C)C)c3n2)c(OC)cc1N(C)CCN(C)C,5.1

# Same assay, conditions: read-out: pIC50 (converted)
row,Structure (SMILES),IC50 [nM]
1,C=CC(=O)Nc1cc(Nc2ncc3nc(Nc4ccccc4)n(C)c3n2)c(OC)cc1N(C)CCN(C)C,2.69

# Test system: HT-29
# Assay: Cytotoxicity against human HT-29 cells after 72 hrs by MTT assay
# Assay type: cell-based
# Conditions: HT-29, 72 h
# Procedure, shortened: (§1)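 Cells grown in MEM with 10% FBS; about 4×10^3 cells per well seeded and held 24 h at 37°C in 5% CO₂. Compounds then added and culture continued 72 h. MTT added ([…]) for 4 h at 37°C. Formazan dissolved in DMSO and absorbance read at 492 nm against 630 nm reference. Each compound tested three times per line; IC50 is the mean of at least three determinations.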
row,Structure (SMILES),IC50 [nM]
1,C=CC(=O)Nc1cc(Nc2ncc3nc(Nc4ccccc4)n(C4CCCC4)c3n2)c(OC)cc1N(C)CCN(C)C,11400
2,C=CC(=O)Nc1cc(Nc2ncc3ncn(-c4ccc(C(C)C)cc4)c3n2)c(OC)cc1N(C)CCN(C)C,15300
3,C=CC(=O)Nc1cc(Nc2ncc3ncn(-c4ccc(F)c(Br)c4)c3n2)c(OC)cc1N(C)CCN(C)C,3640
4,C=CC(=O)Nc1cc(Nc2ncc3ncn(-c4ccc(Cl)cc4Cl)c3n2)c(OC)cc1N(C)CCN(C)C,20600
5,C=CC(=O)Nc1cc(Nc2ncc3ncn(-c4ccc(C(C)C)cc4)c3n2)c(OC)cc1N1CCOCC1,23000
6,C=CC(=O)Nc1cc(Nc2ncc3ncn(-c4ccc(I)cc4)c3n2)c(OC)cc1N1CCN(C)CC1,20700
7,C=CC(=O)Nc1cc(Nc2ncc3ncn(-c4ccc(I)cc4)c3n2)c(OC)cc1N(C)CCN(C)C,9520
8,C=CC(=O)Nc1cc(Nc2ncc3ncn(-c4ccc(I)cc4)c3n2)c(OC)cc1N1CCOCC1,35100
9,C=CC(=O)Nc1cc(Nc2ncc3ncn(-c4ccc(CC)cc4)c3n2)c(OC)cc1N(C)CCN(C)C,8180
10,C=CC(=O)Nc1cc(Nc2ncc3[nH]c(=O)n(-c4ccc(I)cc4)c3n2)c(OC)cc1N(C)CCN(C)C,4820
11,C=CC(=O)Nc1cc(Nc2ncc3ncn(-c4ccc(F)cc4)c3n2)c(OC)cc1N(C)CCN(C)C,12000
12,C=CC(=O)Nc1cc(Nc2ncc3ncn(-c4ccc(Cl)cc4)c3n2)c(OC)cc1N(C)CCN(C)C,7690
13,C=CC(=O)Nc1cc(Nc2ncc3nc(Nc4ccccc4)n(C)c3n2)c(OC)cc1N(C)CCN(C)C,8700
14,C=CC(=O)Nc1cc(Nc2ncc3nc(Nc4ccccc4)n(C(C)C)c3n2)c(OC)cc1N(C)CCN(C)C,4720

# Test system: A549
# Assay: Cytotoxicity against human A549 cells expressing wild-type EGFR/K-ras mutant after 72 hrs by MTT assay
# Assay type: cell-based
# Conditions: A549, 72 h
# Procedure, shortened: as §1
row,Structure (SMILES),IC50 [nM]
1,C=CC(=O)Nc1cc(Nc2ncc3nc(Nc4ccccc4)n(C4CCCC4)c3n2)c(OC)cc1N(C)CCN(C)C,780
2,C=CC(=O)Nc1cc(Nc2ncc3ncn(-c4ccc(C(C)C)cc4)c3n2)c(OC)cc1N(C)CCN(C)C,14500
3,C=CC(=O)Nc1cc(Nc2ncc3ncn(-c4ccc(F)c(Br)c4)c3n2)c(OC)cc1N(C)CCN(C)C,3020
4,C=CC(=O)Nc1cc(Nc2ncc3ncn(-c4ccc(Cl)cc4Cl)c3n2)c(OC)cc1N(C)CCN(C)C,11200
5,C=CC(=O)Nc1cc(Nc2ncc3ncn(-c4ccc(C(C)C)cc4)c3n2)c(OC)cc1N1CCOCC1,4230
6,C=CC(=O)Nc1cc(Nc2ncc3ncn(-c4ccc(I)cc4)c3n2)c(OC)cc1N1CCN(C)CC1,6310
7,C=CC(=O)Nc1cc(Nc2ncc3ncn(-c4ccc(I)cc4)c3n2)c(OC)cc1N(C)CCN(C)C,8710
8,C=CC(=O)Nc1cc(Nc2ncc3ncn(-c4ccc(I)cc4)c3n2)c(OC)cc1N1CCOCC1,1520
9,C=CC(=O)Nc1cc(Nc2ncc3ncn(-c4ccc(CC)cc4)c3n2)c(OC)cc1N(C)CCN(C)C,1970
10,C=CC(=O)Nc1cc(Nc2ncc3[nH]c(=O)n(-c4ccc(I)cc4)c3n2)c(OC)cc1N(C)CCN(C)C,1230
11,C=CC(=O)Nc1cc(Nc2ncc3ncn(-c4ccc(F)cc4)c3n2)c(OC)cc1N(C)CCN(C)C,420
12,C=CC(=O)Nc1cc(Nc2ncc3ncn(-c4ccc(Cl)cc4)c3n2)c(OC)cc1N(C)CCN(C)C,1860
13,C=CC(=O)Nc1cc(Nc2ncc3nc(Nc4ccccc4)n(C)c3n2)c(OC)cc1N(C)CCN(C)C,6080
14,C=CC(=O)Nc1cc(Nc2ncc3nc(Nc4ccccc4)n(C(C)C)c3n2)c(OC)cc1N(C)CCN(C)C,1420

# Organism: Homo sapiens
# Assay: Selectivity ratio of IC50 for recombinant human GST-tagged EGFR cytoplasmic domain (668 to 1210 residues) expressed in baculovirus expression system to IC50 for recombinant human GST-tagged EGFR L858R/T790M double mutant cytoplasmic domain (668 to 1210 residues) expressed in baculovirus expression system
# Conditions: not given
# Procedure, shortened: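 Caliper mobility-shift kinase assay in 50 mM HEPES pH 7.5, 0.0015% Brij35, 2 mM DTT. Five-point DMSO dilution series, in duplicate. Enzyme (EGFR form as appropriate) was preincubated with compound for 10 min at room temperature. FAM-labeled peptide plus ATP was added, then 1 h at 28°C. Stopped with EDTA buffer. Percent inhibition came from substrate conversion; ratio taken as WT IC50 over L858R/T790M IC50.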
row,Structure (SMILES),Ratio IC50
1,C=CC(=O)Nc1cc(Nc2ncc3ncn(-c4ccc(C(C)C)cc4)c3n2)c(OC)cc1N(C)CCN(C)C,6
2,C=CC(=O)Nc1cc(Nc2ncc3ncn(-c4ccc(F)c(Br)c4)c3n2)c(OC)cc1N(C)CCN(C)C,4.3
3,C=CC(=O)Nc1cc(Nc2ncc3ncn(-c4ccc(I)cc4)c3n2)c(OC)cc1N(C)CCN(C)C,4.9
4,C=CC(=O)Nc1cc(Nc2ncc3ncn(-c4ccc(F)cc4)c3n2)c(OC)cc1N(C)CCN(C)C,5.6
5,C=CC(=O)Nc1cc(Nc2ncc3ncn(-c4ccc(Cl)cc4)c3n2)c(OC)cc1N(C)CCN(C)C,7
6,C=CC(=O)Nc1cc(Nc2ncc3nc(Nc4ccccc4)n(C)c3n2)c(OC)cc1N(C)CCN(C)C,8.3
7,C=CC(=O)Nc1cc(Nc2ncc3nc(Nc4ccccc4)n(C(C)C)c3n2)c(OC)cc1N(C)CCN(C)C,8

# Molecular target: Epidermal growth factor receptor (Homo sapiens, UniProt P00533)
# Assay: Inhibition of recombinant human GST-tagged EGFR cytoplasmic domain (668 to 1210 residues) expressed in baculovirus expression system using FAM-labelled peptide as substrate pretreated for 10 mins followed by substrate addition measured after 1 hr by mobility shift assay
# Conditions: not given
# Epidermal growth factor receptor (Homo sapiens, UniProt P00533), sequence (P00533 whole entry, the tested form may be a part): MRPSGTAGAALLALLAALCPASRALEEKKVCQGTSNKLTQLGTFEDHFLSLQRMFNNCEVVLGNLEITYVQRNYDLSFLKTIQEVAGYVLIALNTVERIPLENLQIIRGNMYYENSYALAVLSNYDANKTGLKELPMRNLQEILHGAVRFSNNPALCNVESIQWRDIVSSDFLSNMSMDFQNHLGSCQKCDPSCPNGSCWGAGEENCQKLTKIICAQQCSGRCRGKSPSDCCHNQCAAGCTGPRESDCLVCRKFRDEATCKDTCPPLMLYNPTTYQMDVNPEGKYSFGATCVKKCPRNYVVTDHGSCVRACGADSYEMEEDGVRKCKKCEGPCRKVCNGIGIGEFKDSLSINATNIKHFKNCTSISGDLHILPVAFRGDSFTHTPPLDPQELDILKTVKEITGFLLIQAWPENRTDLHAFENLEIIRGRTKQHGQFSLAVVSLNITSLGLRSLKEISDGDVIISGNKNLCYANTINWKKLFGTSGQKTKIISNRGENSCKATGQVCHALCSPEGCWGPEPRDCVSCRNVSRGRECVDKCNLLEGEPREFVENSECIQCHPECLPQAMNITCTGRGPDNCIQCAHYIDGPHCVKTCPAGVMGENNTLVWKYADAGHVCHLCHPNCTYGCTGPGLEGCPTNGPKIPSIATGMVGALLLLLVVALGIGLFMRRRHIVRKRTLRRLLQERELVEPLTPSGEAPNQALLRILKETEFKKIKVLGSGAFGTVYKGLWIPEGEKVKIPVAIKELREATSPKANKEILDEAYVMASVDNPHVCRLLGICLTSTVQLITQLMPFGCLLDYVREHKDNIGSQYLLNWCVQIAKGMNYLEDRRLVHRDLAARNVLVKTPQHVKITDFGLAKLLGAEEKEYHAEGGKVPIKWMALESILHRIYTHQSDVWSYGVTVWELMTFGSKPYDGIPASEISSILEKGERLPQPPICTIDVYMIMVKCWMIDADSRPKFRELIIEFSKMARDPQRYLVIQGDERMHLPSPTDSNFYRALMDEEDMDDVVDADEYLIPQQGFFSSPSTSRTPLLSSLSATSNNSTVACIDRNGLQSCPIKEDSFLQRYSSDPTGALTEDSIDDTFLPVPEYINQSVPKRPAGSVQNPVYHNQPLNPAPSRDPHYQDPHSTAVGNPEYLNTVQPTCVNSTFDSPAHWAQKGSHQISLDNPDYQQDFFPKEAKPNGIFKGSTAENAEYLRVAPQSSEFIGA
row,Structure (SMILES),IC50 [nM]
1,C=CC(=O)Nc1cc(Nc2ncc3ncn(-c4ccc(C(C)C)cc4)c3n2)c(OC)cc1N(C)CCN(C)C,25
2,C=CC(=O)Nc1cc(Nc2ncc3ncn(-c4ccc(F)c(Br)c4)c3n2)c(OC)cc1N(C)CCN(C)C,10
3,C=CC(=O)Nc1cc(Nc2ncc3ncn(-c4ccc(I)cc4)c3n2)c(OC)cc1N(C)CCN(C)C,17
4,C=CC(=O)Nc1cc(Nc2ncc3ncn(-c4ccc(F)cc4)c3n2)c(OC)cc1N(C)CCN(C)C,18.2
5,C=CC(=O)Nc1cc(Nc2ncc3ncn(-c4ccc(Cl)cc4)c3n2)c(OC)cc1N(C)CCN(C)C,15.6
6,C=CC(=O)Nc1cc(Nc2ncc3nc(Nc4ccccc4)n(C)c3n2)c(OC)cc1N(C)CCN(C)C,22.4
7,C=CC(=O)Nc1cc(Nc2ncc3nc(Nc4ccccc4)n(C(C)C)c3n2)c(OC)cc1N(C)CCN(C)C,41

# Molecular target: Epidermal growth factor receptor (Homo sapiens, UniProt P00533, T790M)
# Assay: Inhibition of recombinant human GST-tagged EGFR T790M mutant cytoplasmic domain (668 to 1210 residues) expressed in baculovirus expression system using FAM-labelled peptide as substrate pretreated for 10 mins followed by substrate addition measured after 1 hr by mobility shift assay
# Conditions: not given
row,Structure (SMILES),IC50 [nM]
1,C=CC(=O)Nc1cc(Nc2ncc3ncn(-c4ccc(I)cc4)c3n2)c(OC)cc1N(C)CCN(C)C,4.7
2,C=CC(=O)Nc1cc(Nc2ncc3ncn(-c4ccc(F)cc4)c3n2)c(OC)cc1N(C)CCN(C)C,5.8
3,C=CC(=O)Nc1cc(Nc2ncc3ncn(-c4ccc(Cl)cc4)c3n2)c(OC)cc1N(C)CCN(C)C,6.4
4,C=CC(=O)Nc1cc(Nc2ncc3nc(Nc4ccccc4)n(C)c3n2)c(OC)cc1N(C)CCN(C)C,3.5

# Organism: Homo sapiens
# Assay: Selectivity ratio of IC50 for human A549 cells expressing wild-type EGFR/K-Ras mutant to IC50 for human NCI-H1975 cells expressing EGFR L858R/T790M double mutant
# Conditions: not given
row,Structure (SMILES),Ratio IC50
1,C=CC(=O)Nc1cc(Nc2ncc3nc(Nc4ccccc4)n(C4CCCC4)c3n2)c(OC)cc1N(C)CCN(C)C,3
2,C=CC(=O)Nc1cc(Nc2ncc3ncn(-c4ccc(C(C)C)cc4)c3n2)c(OC)cc1N(C)CCN(C)C,196
3,C=CC(=O)Nc1cc(Nc2ncc3ncn(-c4ccc(F)c(Br)c4)c3n2)c(OC)cc1N(C)CCN(C)C,86
4,C=CC(=O)Nc1cc(Nc2ncc3ncn(-c4ccc(Cl)cc4Cl)c3n2)c(OC)cc1N(C)CCN(C)C,7
5,C=CC(=O)Nc1cc(Nc2ncc3ncn(-c4ccc(C(C)C)cc4)c3n2)c(OC)cc1N1CCOCC1,< 1
6,C=CC(=O)Nc1cc(Nc2ncc3ncn(-c4ccc(I)cc4)c3n2)c(OC)cc1N1CCN(C)CC1,< 1
7,C=CC(=O)Nc1cc(Nc2ncc3ncn(-c4ccc(I)cc4)c3n2)c(OC)cc1N(C)CCN(C)C,115
8,C=CC(=O)Nc1cc(Nc2ncc3ncn(-c4ccc(I)cc4)c3n2)c(OC)cc1N1CCOCC1,< 1
9,C=CC(=O)Nc1cc(Nc2ncc3ncn(-c4ccc(CC)cc4)c3n2)c(OC)cc1N(C)CCN(C)C,16
10,C=CC(=O)Nc1cc(Nc2ncc3[nH]c(=O)n(-c4ccc(I)cc4)c3n2)c(OC)cc1N(C)CCN(C)C,15
11,C=CC(=O)Nc1cc(Nc2ncc3ncn(-c4ccc(F)cc4)c3n2)c(OC)cc1N(C)CCN(C)C,7
12,C=CC(=O)Nc1cc(Nc2ncc3ncn(-c4ccc(Cl)cc4)c3n2)c(OC)cc1N(C)CCN(C)C,30
13,C=CC(=O)Nc1cc(Nc2ncc3nc(Nc4ccccc4)n(C)c3n2)c(OC)cc1N(C)CCN(C)C,160
14,C=CC(=O)Nc1cc(Nc2ncc3nc(Nc4ccccc4)n(C(C)C)c3n2)c(OC)cc1N(C)CCN(C)C,31

# Test system: NCI-H1975
# Assay: Cytotoxicity against human NCI-H1975 cells expressing EGFR L858R/T790M double mutant after 72 hrs by MTT assay
# Assay type: functional, cell-based
# Conditions: NCI-H1975, 72 h
# Procedure, shortened: as §1
row,Structure (SMILES),IC50 [nM]
1,C=CC(=O)Nc1cc(Nc2ncc3nc(Nc4ccccc4)n(C4CCCC4)c3n2)c(OC)cc1N(C)CCN(C)C,230
2,C=CC(=O)Nc1cc(Nc2ncc3ncn(-c4ccc(C(C)C)cc4)c3n2)c(OC)cc1N(C)CCN(C)C,74
3,C=CC(=O)Nc1cc(Nc2ncc3ncn(-c4ccc(F)c(Br)c4)c3n2)c(OC)cc1N(C)CCN(C)C,35
4,C=CC(=O)Nc1cc(Nc2ncc3ncn(-c4ccc(Cl)cc4Cl)c3n2)c(OC)cc1N(C)CCN(C)C,1610
5,C=CC(=O)Nc1cc(Nc2ncc3ncn(-c4ccc(C(C)C)cc4)c3n2)c(OC)cc1N1CCOCC1,5100
6,C=CC(=O)Nc1cc(Nc2ncc3ncn(-c4ccc(I)cc4)c3n2)c(OC)cc1N1CCN(C)CC1,7320
7,C=CC(=O)Nc1cc(Nc2ncc3ncn(-c4ccc(I)cc4)c3n2)c(OC)cc1N(C)CCN(C)C,76
8,C=CC(=O)Nc1cc(Nc2ncc3ncn(-c4ccc(I)cc4)c3n2)c(OC)cc1N1CCOCC1,29800
9,C=CC(=O)Nc1cc(Nc2ncc3ncn(-c4ccc(CC)cc4)c3n2)c(OC)cc1N(C)CCN(C)C,130
10,C=CC(=O)Nc1cc(Nc2ncc3[nH]c(=O)n(-c4ccc(I)cc4)c3n2)c(OC)cc1N(C)CCN(C)C,830
11,C=CC(=O)Nc1cc(Nc2ncc3ncn(-c4ccc(F)cc4)c3n2)c(OC)cc1N(C)CCN(C)C,61
12,C=CC(=O)Nc1cc(Nc2ncc3ncn(-c4ccc(Cl)cc4)c3n2)c(OC)cc1N(C)CCN(C)C,85
13,C=CC(=O)Nc1cc(Nc2ncc3nc(Nc4ccccc4)n(C)c3n2)c(OC)cc1N(C)CCN(C)C,38
14,C=CC(=O)Nc1cc(Nc2ncc3nc(Nc4ccccc4)n(C(C)C)c3n2)c(OC)cc1N(C)CCN(C)C,46
